In ChEMBL document CHEMBL3045051 (Med Chem Res, 2011):
The source made the active and inactive calls. The calls are words filed in the database; no cut-off is given here.

Key:
[1] = system: Mammalian orthoreovirus 1; test: Antiviral activity against Mammalian orthoreovirus 1 infected VERO cells assessed as inhibition of virus-induced cytopathicity; assay type: functional, organism-based
Outline: (§1)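 Confluent monolayers (feline kidney Crandell, Vero, HEL or HeLa, as named for each virus) were infected with 100 CCID50 of virus and allowed to adsorb for 1 h. Unbound virus was then removed, and cultures were incubated with test compound in serial dilutions (200, 40, 8 … µM). Cytopathicity was scored once untreated infected controls reached complete cytopathic effect.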

Punta Toro virus = test: Antiviral activity against Punta Toro virus infected Hela cells assessed as inhibition of virus-induced cytopathicity; assay type: functional, organism-based
[2] = Antioxidant activity assessed as inhibition of AAPH-induced lipid peroxidation at 1 X 10^-5 M; assay type: functional
Human respirovirus 3 = test: Antiviral activity against Human parainfluenza virus 3 infected Vero cells assessed as inhibition of virus-induced cytopathicity; assay type: functional, organism-based; outline: as §1
Human alphaherpesvirus 1 = test: Antiviral activity against […] 1 KOS infected in human HEL cells assessed as inhibition of virus-induced cytopathicity; assay type: functional, organism-based; outline: as §1
[3] = system: Radical scavenging activity; test: Antioxidant activity assessed as DPPH radical scavenging activity at 1 X 10^-4 M after 20 min; assay type: functional
Outline: (§2)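 Test compound was mixed with DPPH (0.05 and 0.1 mM) in ethanol. Absorbance at 517 nm was read after 20 and 60 min and compared with the NDGA standard, with ethanol as control. Each experiment was run at least in triplicate, and the SD of absorbance was <10% of the mean.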

Human alphaherpesvirus 2 = test: Antiviral activity against Human herpesvirus 2 strain G infected human HEL cells assessed as inhibition of virus-induced cytopathicity; assay type: functional, organism-based; outline: as §1
Coxsackievirus B4 [4] = test: Antiviral activity against Human coxsackievirus B4 infected human HeLa cells assessed as inhibition of virus-induced cytopathicity; assay type: functional, organism-based; outline: as §1
[5] = system: Radical scavenging activity; test: Antioxidant activity assessed as DPPH radical scavenging activity at 1 X 10^-4 M after 60 min; assay type: functional; outline: as §2
Sindbis virus = test: Antiviral activity against Sindbis virus infected Hela cells assessed as inhibition of virus-induced cytopathicity; assay type: functional, organism-based
[6] = system: Vesicular stomatitis virus; test: Antiviral activity against Vesicular stomatitis virus infected HEL cells assessed as inhibition of virus-induced cytopathicity; assay type: functional, organism-based
[7] = system: Radical scavenging activity; test: Antioxidant activity assessed as DPPH radical scavenging activity at 5 X 10^-5 M after 20 min; assay type: functional; outline: as §2
Influenza A virus = test: Antiviral activity against Unidentified Influenza A virus (H1N2) infected MDCK cells assessed as inhibition of virus-induced cytopathicity; assay type: functional, organism-based
Coxsackievirus B4 [8] = test: Antiviral activity against Human coxsackievirus B4 infected VERO cells assessed as inhibition of virus-induced cytopathicity; assay type: functional, organism-based; outline: as §1
Vaccinia virus = test: Antiviral activity against Vaccinia virus infected human HEL cells assessed as inhibition of virus-induced cytopathicity; assay type: functional, organism-based; settings: Orthopoxvirus vaccinia
Feline coronavirus = test: Antiviral activity against Feline coronavirus infected feline kidney crandell cells assessed as inhibition of virus-induced cytopathicity; assay type: functional, organism-based; outline: as §1
[9] = Antioxidant activity assessed as inhibition of AAPH-induced lipid peroxidation at 1 X 10^-4 M; assay type: functional
[10] = biological target: T1, Seed linoleate 13S-lipoxygenase-1 (Glycine max) (UniProt P08170); test: Inhibition of Glycine max (soybean) lipoxygenase using sodium linoleate as substrate at 1 X 10^-4
T1 sequence (whole entry): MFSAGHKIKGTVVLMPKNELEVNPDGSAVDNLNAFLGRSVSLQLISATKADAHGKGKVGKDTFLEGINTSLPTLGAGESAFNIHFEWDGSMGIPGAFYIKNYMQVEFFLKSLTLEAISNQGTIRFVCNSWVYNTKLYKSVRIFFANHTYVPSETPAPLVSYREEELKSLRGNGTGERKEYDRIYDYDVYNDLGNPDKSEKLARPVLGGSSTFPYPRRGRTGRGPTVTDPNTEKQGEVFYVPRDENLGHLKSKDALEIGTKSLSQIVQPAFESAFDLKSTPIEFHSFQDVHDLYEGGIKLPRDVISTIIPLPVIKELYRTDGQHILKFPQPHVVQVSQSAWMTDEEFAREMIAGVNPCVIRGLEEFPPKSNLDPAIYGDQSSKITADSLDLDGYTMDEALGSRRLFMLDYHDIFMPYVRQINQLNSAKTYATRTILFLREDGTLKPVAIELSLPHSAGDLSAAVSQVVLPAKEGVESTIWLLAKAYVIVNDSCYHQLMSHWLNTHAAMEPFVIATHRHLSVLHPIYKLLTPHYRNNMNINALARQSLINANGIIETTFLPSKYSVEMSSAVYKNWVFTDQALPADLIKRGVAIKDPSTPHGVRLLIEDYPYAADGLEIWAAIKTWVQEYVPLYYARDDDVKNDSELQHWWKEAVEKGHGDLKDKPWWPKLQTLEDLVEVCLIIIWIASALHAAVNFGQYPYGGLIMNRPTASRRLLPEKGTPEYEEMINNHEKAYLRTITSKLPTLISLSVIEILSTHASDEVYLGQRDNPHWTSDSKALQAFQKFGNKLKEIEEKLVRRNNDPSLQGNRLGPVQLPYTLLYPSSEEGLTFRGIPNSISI

[11] = system: Vesicular stomatitis virus; test: Antiviral activity against Vesicular stomatitis virus infected Hela cells assessed as inhibition of virus-induced cytopathicity; assay type: functional, organism-based
[12] = system: Respiratory syncytial virus; test: Antiviral activity against Respiratory syncytial virus infected human HeLa cells assessed as inhibition of virus-induced cytopathicity; assay type: functional, organism-based; outline: as §1
[13] = system: Radical scavenging activity; test: Antioxidant activity assessed as DPPH radical scavenging activity at 5 X 10^-5 M after 60 min; assay type: functional; outline: as §2

Row | Structure (SMILES) | Activity [1] | Activity (Punta Toro virus) | inhibition [2] | Activity (Human respirovirus 3) | Activity (Human alphaherpesvirus 1) | inhibition [3] | Activity (Human alphaherpesvirus 2) | Activity (Coxsackievirus B4 [4]) | inhibition [5] | Activity (Sindbis virus) | Activity [6] | inhibition [7] | Activity (Influenza A virus) | Activity (Influenza A virus; H1N1) | Activity (Coxsackievirus B4 [8]) | Activity (Vaccinia virus) | Activity (Feline coronavirus) | inhibition [9] | Activity [11] | Activity [12] | also measured
1 | CC(C(=O)NCCc1ccccc1)c1cccc(C(OC(=O)NCCc2ccccc2)c2ccccc2)c1 (stereo not drawn) | inactive | inactive | 22.5% | inactive | inactive | inactive | inactive | inactive | 2.2% | inactive | inactive | 3.6% | inactive | inactive | inactive | inactive | inactive | 99% | inactive | inactive | inhibition [10]: 18.9%; inhibition [13]: 8.5%
2 | O=C(O)/C=C/c1ccc(O)c(O)c1 | inactive | inactive | – | inactive | inactive | – | inactive | inactive | – | inactive | inactive | – | inactive | inactive | inactive | inactive | inactive | – | inactive | inactive | –
3 | CC(C(=O)NOCc1ccccc1)c1cccc(C(OC(=O)NOCc2ccccc2)c2ccccc2)c1 (stereo not drawn) | inactive | inactive | 49.2% | inactive | inactive | inactive | inactive | inactive | inactive | inactive | inactive | 3.4% | inactive | inactive | inactive | inactive | inactive | 99.3% | inactive | inactive | inhibition [10]: 40.8%; inhibition [13]: 5.6%
4 | CC(C(=O)N1CCCCC1)c1cccc(C(OC(=O)N2CCCCC2)c2ccccc2)c1 (stereo not drawn) | inactive | inactive | 25.5% | inactive | inactive | 1.7% | inactive | inactive | 4.3% | inactive | inactive | 8.6% | inactive | inactive | inactive | inactive | inactive | 97.4% | inactive | inactive | inhibition [10]: inactive; inhibition [13]: 10%
5 | CC(C(=O)N1CCCC1)c1cccc(C(OC(=O)N2CCCC2)c2ccccc2)c1 (stereo not drawn) | inactive | inactive | 16.4% | inactive | inactive | 2.6% | inactive | inactive | 2.7% | inactive | inactive | 5.7% | inactive | inactive | inactive | inactive | inactive | 77.2% | inactive | inactive | inhibition [10]: 12.7%; inhibition [13]: 6.5%
